High-throughput results from PubChem.
Arr AP2 block = human beta-arrestin and AP2 interaction inhibition; FITC-arrestin peptide / GST-AP2 beads, flow cytometry; AP2 beta2 appendage carries R879A mutation; inhibition, % at 10 µM; 340,000 tested, 0.31% active;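 active means inhibition above a set limit, near 3 SD of compounds lacking own fluorescence, cut at about 54% in these data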;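 further: plate controls were DMSO wells for no effect and 5 µM unlabelled arrestin peptide for full effect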
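System: GST-AP2 R879A glutathione beads; medium: PBS, Tween 20 0.05%, BSA 0.1%; reagent: fluorescein-tagged arrestin peptide at 50 nM final; schedule: pre-incubation 12 min, peptide binding 1 h, room temperature; detection: flow cytometry, FL1 (488/535 nm); read-out: inhibition as reduced fluorescein signal on beads, percent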
HIV Env fusion = HIV envelope-mediated fusion inhibition; HeLa-JRFL Env/CEM21 cell fusion, luciferase; inhibition, % at 12.3 µM; 360,000 tested, 1.1% active;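 active means mean replicate inhibition score of at least 50 and every replicate individually at or above 50; inconclusive means only one of the two criteria met; inactive means mean below 50 and not all replicates reaching 50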;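 further: 0% = plate neutral controls and 100% = maraviroc near 300 nM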
Rtt109 HAT inh = inhibitors of Candida albicans Rtt109/Vps75 histone acetyltransferase | 330,000 tested, 0.16% active | inhibition, % at 34.9 µM | purified Rtt109/Vps75, ThioGlo CoA-SH fluorescence, 4 h | Q5AAJ8 | AID 540336;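 active means inhibition of at least 50% in every replicate; inconclusive means best replicate reaches 50% inhibition but some replicates fall short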
Target sequence (Q5AAJ8 whole entry, looked up): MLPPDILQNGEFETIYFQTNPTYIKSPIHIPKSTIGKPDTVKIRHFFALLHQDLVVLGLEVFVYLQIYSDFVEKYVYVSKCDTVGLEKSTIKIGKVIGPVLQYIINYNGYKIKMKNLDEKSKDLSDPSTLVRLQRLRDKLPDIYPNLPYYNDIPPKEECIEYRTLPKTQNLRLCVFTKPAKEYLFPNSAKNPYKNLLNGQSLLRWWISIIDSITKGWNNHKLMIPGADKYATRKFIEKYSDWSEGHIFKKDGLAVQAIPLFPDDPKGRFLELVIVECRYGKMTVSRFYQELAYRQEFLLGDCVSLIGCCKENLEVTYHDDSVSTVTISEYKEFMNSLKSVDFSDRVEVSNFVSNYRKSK
PfHsp90 yeast 2 = reduces growth (ATP signal) of yeast expressing P. falciparum Hsp90; S. cerevisiae expressing PfHsp90, BacTiter-Glo ATP, 48 h; yeast lacking PDR1 and PDR3 efflux regulators; inhibition, % at 9.4 µM; 310,000 tested, 0.32% active;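 active means every replicate shows inhibition above about 80%, whatever the replicate mean, limit read from the data; inconclusive means mean inhibition reaches the set limit but some replicate falls short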;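 further: 0% = DMSO neutral controls and 100% = 20 µM radicicol positive controls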
N-glyco inh = blocks N-linked glycosylation in D54 reporter cells; D54 ERlucT glycosylation luciferase reporter, 24 h; percent of 100 nM tunicamycin response; reporter increase, % at 12.5 µM; 360,000 tested, 0.23% active; AID 588692;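 active means mean luciferase reporter signal, scaled so untreated is 0 and the glycosylation-blocking control 100, at or above a set limit in every replicate; inconclusive means mean reaches the limit but not every replicate does; inactive means mean below the limit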;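 further: luciferase carries N-glycosylation sites so blocking glycosylation raises the light; 0% = median of neutral control wells and 100% = median of 100 nM tunicamycin wells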
PAX8 inh HTS = lowers PAX8-driven luciferase in RMG-I cells | RMG-I TPO-luciferase reporter, SteadyGlo, 24 h | inhibition, % at 12.6 µM | 360,000 tested, 1.2% active | AID 652154;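 active means mean replicate inhibition at least 60% with every replicate also reaching 60%; inconclusive means only one of the two criteria is met; inactive means mean below 60% and not all replicates reaching 60%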;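 further: luciferase light reporting Pax8 driven TPO promoter activity; plate controls were median of neutral control wells for no effect and mitoxantrone controls for full effect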
* marks the source's active call; other numbers are inactive results; [ ] = dose if it differs, or a comment. Sampled rows, rich in hits. Any-hit rate of the full collection: about 2.3%.

What do the screens show for `CC12CC[C@H]3[C@@H](CCC4(O)C[C@H](O)CCC34/C=N/NC(=O)Cc3ccccc3)C1(O)CCC2C1=CC(=O)OC1` (stereo not given in full)?
Arr AP2 block: 23.1; HIV Env fusion: -43.2; Rtt109 HAT inh: 29.5; PfHsp90 yeast 2: -7.0; N-glyco inh: 3.3; PAX8 inh HTS: 5.9

How did Cc1ccccc1-c1ccc([C@H]2[C@@H](CO)N3CCCCN(C(=O)Cc4ccccn4)C[C@@H]23)cc1 do in these assays?
PAX8 inh HTS: -2.8

What do the screens show for `CC12CC[C@H]3[C@@H](CCC4(O)C[C@H](O)CCC34/C=N/NC(=O)c3ccccc3[N+](=O)[O-])C1(O)CCC2C1=CC(=O)OC1` (stereo not given in full)?
Arr AP2 block: -9.1; HIV Env fusion: -60.6; Rtt109 HAT inh: -8.2; PfHsp90 yeast 2: -8.4; N-glyco inh: 29.6*; PAX8 inh HTS: -5.8

What do the screens show for `CCCC/C(C)=C/[C@@H](NP(=O)(c1ccccc1)c1ccccc1)c1ccccc1`?
Arr AP2 block: 22.8; HIV Env fusion: 84.1*; Rtt109 HAT inh: 1.1; PfHsp90 yeast 2: 2.3; N-glyco inh: -7.5; PAX8 inh HTS: -7.0

What do the screens show for `CC=Cc1ccc2n(c1=O)C[C@H]1[C@H](CO)[C@@H](C(=O)OC)[C@@H]2N1CC1CCOCC1` (mixture of isomers)?
HIV Env fusion: inconclusive; PAX8 inh HTS: -0.3

Results for CC(C)(O)/C=C/C(=O)C(C)(O)C1C(O)CC2(C)C3CC=C4C(C=C(O)C(=O)C4(C)C)C3(C)C(=O)CC12C (stereo not given) ?
Arr AP2 block: 7.1; HIV Env fusion: 80.9*; Rtt109 HAT inh: -5.4; PfHsp90 yeast 2: -5.2; N-glyco inh: -21.3; PAX8 inh HTS: 91.4*

How did Cc1ccc(OC(=O)N(C)C[C@H]2OCc3ccccc3-c3c(n(C)c4ccccc34)C(=O)N([C@@H](C)CO)C[C@@H]2C)cc1 do in these assays?
PAX8 inh HTS: 43.2

How did COC(=O)[C@H]1[C@H](CO)[C@H]2Cn3c(ccc(C4=CCCC4)c3=O)[C@@H]1N2C(=O)C1CCCCC1 do in these assays?
HIV Env fusion: -5.8[16.7 µM]; PAX8 inh HTS: -11.4

What do the screens show for `OCC1OC(n2cnc3cc(Cl)c(Cl)cc32)C(O)C1O` (stereo not given)?
HIV Env fusion: 31.5; N-glyco inh: 5.7; PAX8 inh HTS: -30.5

How did CCOc1cc(CNCCc2c[nH]c3ccccc23)cc(Cl)c1OC do in these assays?
Arr AP2 block: -9.3; HIV Env fusion: 68.0*; Rtt109 HAT inh: 1.6; PfHsp90 yeast 2: 18.6; N-glyco inh: -3.1; PAX8 inh HTS: -4.9

How did CCCCCP(=O)(O)c1ccccc1 do in these assays?
Arr AP2 block: -2.7; HIV Env fusion: -3.8; Rtt109 HAT inh: 3.7; N-glyco inh: -1.3

How did CC(=O)O[C@H]1C[C@@H]2OC3C=C(C)CCC3(C)[C@@]1(C)[C@@]21CO1 (stereo not given in full) do in these assays?
Arr AP2 block: 16.1; HIV Env fusion: 71.6*; Rtt109 HAT inh: 7.9; PfHsp90 yeast 2: inconclusive; N-glyco inh: -18.4; PAX8 inh HTS: 110.0*

Results for COc1cccc(-c2ccc([C@@H]3[C@H](CO)N4CCCCN(C(=O)Cc5ccncc5)C[C@@H]34)cc2)c1 ?
PAX8 inh HTS: -1.9

Results for COc1ccc(CC2=NCCc3cc(OC)c(OC)cc32)cc1OC ?
HIV Env fusion: 0.6; N-glyco inh: 1.1; PAX8 inh HTS: -13.6

Results for NC(=O)c1c(Br)n(C2OC(CO)C(O)C2O)c2ncnc(N)c12 (stereo not given) ?
Arr AP2 block: -1.5; HIV Env fusion: 70.7*; Rtt109 HAT inh: -1.6; PfHsp90 yeast 2: 1.4; N-glyco inh: -13.0; PAX8 inh HTS: 85.5*

What do the screens show for `Cc1nc2c(=O)n(C)c(=O)nc-2n(C)n1`?
Arr AP2 block: -2.3; Rtt109 HAT inh: 4.5; PfHsp90 yeast 2: 7.0; N-glyco inh: -18.7

How did CNC(=O)Nc1ccc(C(=O)N/N=C\C23CC[C@@H](O)CC2(O)CC[C@@H]2[C@@H]3CCC3(C)C(C4=CC(=O)OC4)CCC23O)cc1 (stereo not given in full) do in these assays?
Arr AP2 block: 30.4; HIV Env fusion: -21.2; Rtt109 HAT inh: -4.6; PfHsp90 yeast 2: -28.3; N-glyco inh: 3.2; PAX8 inh HTS: 0.8

What do the screens show for `Cc1ccc(S(=O)(=O)CC(C)(O)C(=O)Nc2cccc(C(F)(F)F)c2)cc1` (stereo not given)?
Arr AP2 block: 39.0; HIV Env fusion: 67.7*; Rtt109 HAT inh: 4.9; PfHsp90 yeast 2: -5.8; N-glyco inh: 1.3

What do the screens show for `Cc1ccc(OC(=O)N(C)C[C@@H]2OCc3ccccc3-c3c(n(C)c4ccccc34)C(=O)N([C@@H](C)CO)C[C@H]2C)cc1`?
PAX8 inh HTS: 97.7*

Results for COc1ccc(Cc2nccc3cc(OC)c(OC)cc23)cc1OC ?
Arr AP2 block: -2.3; HIV Env fusion: 57.0*; Rtt109 HAT inh: 15.1; PfHsp90 yeast 2: 13.4; N-glyco inh: 0.4; PAX8 inh HTS: 19.7

Results for OC[C@@H]1[C@@H]2c3ccccc3NC[C@@H]2N1Cc1cccnc1 ?
PAX8 inh HTS: 6.5

How did CCn1nc(-c2ccccc2)nc2c(=O)n(C)c(=O)nc1-2 do in these assays?
Arr AP2 block: 25.9; Rtt109 HAT inh: -7.6; PfHsp90 yeast 2: 107.3*; N-glyco inh: 0.2

How did CC(=O)OC1CC2OC3C=C(C)CCC3(C)C1(C)C21CO1 (stereo not given) do in these assays?
N-glyco inh: -21.8

Results for COc1ccc(CNCCc2c[nH]c3ccccc23)c(OC)c1OC ?
Arr AP2 block: -3.0; HIV Env fusion: inconclusive; Rtt109 HAT inh: 5.0; PfHsp90 yeast 2: 5.0; N-glyco inh: -2.5; PAX8 inh HTS: -9.6

Results for COC(=O)[C@@H]1[C@@H](CO)[C@@H]2Cn3c(ccc(-c4cccc(F)c4)c3=O)[C@H]1N2Cc1ccncc1 ?
PAX8 inh HTS: -6.4

What do the screens show for `N#Cc1c(Br)n(C2OC(CO)C(O)C2O)c2ncnc(N)c12` (stereo not given)?
Arr AP2 block: 3.9; HIV Env fusion: -1.1; Rtt109 HAT inh: -0.3; PfHsp90 yeast 2: 0.2; N-glyco inh: -7.3; PAX8 inh HTS: 81.9*

What do the screens show for `CC12CCC(O)CC1CCC1C2CCC2(C)C(C3=CC(=O)OC3)CCC12O` (stereo not given)?
Arr AP2 block: -14.9; HIV Env fusion: 86.6*; Rtt109 HAT inh: -9.1; PfHsp90 yeast 2: 16.0; N-glyco inh: -17.9; PAX8 inh HTS: 105.8*

What do the screens show for `C[C@H]1CC[C@H]2NCCN[C@H]2C1`?
Arr AP2 block: 10.9; HIV Env fusion: 17.9; Rtt109 HAT inh: 56.0*; PfHsp90 yeast 2: 2.1; N-glyco inh: 1.0; PAX8 inh HTS: -3.9

How did COC(=O)[C@H]1[C@H](CO)[C@H]2Cn3c(ccc(-c4ccc(OC)cc4)c3=O)[C@@H]1N2C(=O)c1ccccc1F do in these assays?
PAX8 inh HTS: -2.2
